{
  "source": "ChEMBL document CHEMBL2163221",
  "about": "“Discovery of a potential anti-ischemic stroke agent: 3-pentylbenzo[c]thiophen-1(3H)-one” (J Med Chem, 2012)",
  "key": {"[1]": {"system": "Platelet", "test": "Inhibition of arachidonic acid-induced platelet aggregation in rabbit platelet rich plasma by Born's turbidimetric method", "type": "functional", "settings": "Oryctolagus cuniculus", "in_short": "(§1)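 Rabbit carotid blood in 3.8% sodium citrate (9:1); PRP by 500g spin for 10 min, PPP by a further 3000g spin for 10 min. PRP was preincubated in duplicate for 5 min at 37 °C with vehicle or agent (0.1, 0.2, 0.4, 0.8, 1.6 mM). Aggregation was triggered by ADP (10 μM final) or AA (1 mM), and maximal light transmission was read within 5 min, within 3 h of collection. Inhibition % = 100 × (1 − treated/control); IC50 was calculated.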"}, "[2]": {"system": "Platelet", "test": "Inhibition of adenosine diphosphate-induced platelet aggregation in rabbit platelet rich plasma by Born's turbidimetric method", "type": "functional", "settings": "Oryctolagus cuniculus", "in_short": "as §1"}, "[3]": {"system": "Rattus norvegicus", "test": "Antithrombotic activity in Sprague-Dawley rat arteriovenous shunt model assessed as reduction of thrombus wet weight at 30 mg/kg, po qd for 5 consecutive days", "type": "functional", "design": "scale not given: the % may be the effect or the level left", "in_short": "(§2)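 Male SD rats were dosed by gavage in saline daily for 5 days (n = 12/group). An A-V shunt linked the right carotid artery to the left jugular vein: a saline-filled 14 cm polyethylene tube holding 6 cm of four braided silk threads. After 15 min of flow, the threads were weighed wet, then dried 6 h at room temperature and reweighed, less the pre-experiment thread weight.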"}, "[4]": {"system": "Rattus norvegicus", "test": "Anticerebral ischemic activity in Sprague-Dawley rat middle cerebral artery occlusion model assessed as reduction in infarct size in brain at 90 mg/kg, ig for 7 consecutive days by TTC assay", "type": "functional", "design": "scale not given: the % may be the effect or the level left", "settings": "route intragastric", "in_short": "(§3)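 SD rats, chloral hydrate 350 mg/kg ip anaesthesia; right MCA occluded 2 h by silicone-tipped 4-0 nylon filament via ECA into ICA (>80% CBF drop by laser Doppler, 37 ± 0.5 °C), then reperfusion. Dosed in normal saline orally daily 7 days before ischemia. At 24 h, 2-mm coronal slices stained 2% TTC 30 min 37 °C; infarct area as % of whole brain; n = 6.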"}, "[5]": {"system": "PC-12", "test": "Antioxidant activity in rat PC12 cells assessed as inhibition of hydroxyl radical-induced cytotoxicity at 10 uM treated for 2 hrs prior to H2O2/Fe+ challenge measured after 1 hr by MTT assay (reference value: 61.95%)", "type": "functional", "design": "scale not given: the % may be the effect or the level left"}, "[6]": {"system": "Rattus norvegicus", "test": "Antioxidant activity in Sprague-Dawley rat middle cerebral artery occlusion model assessed as increase in glutathione level in brain at 90 mg/kg, ig for 7 consecutive days", "type": "functional", "settings": "route intragastric", "in_short": "(§4)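 Rats pretreated orally in saline for 7 days underwent 2 h MCAO with reperfusion. At 24 h brains were removed, rinsed in cold 0.9% saline, blotted and stored at −70 °C. After protein quantification, GSH, SOD activity and MDA were measured with commercial kits; n = 12/group.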"}, "[7]": {"system": "Rattus norvegicus", "test": "Antioxidant activity in Sprague-Dawley rat middle cerebral artery occlusion model assessed as increase in superoxide dismutase activity at 90 mg/kg, ig for 7 consecutive days", "type": "functional", "settings": "route intragastric", "in_short": "as §4"}, "[8]": {"system": "Rattus norvegicus", "test": "Anticerebral ischemic activity in Sprague-Dawley rat middle cerebral artery occlusion model assessed as reduction in infarct size in brain at 30 mg/kg, ig for 7 consecutive days by TTC assay", "type": "functional", "design": "scale not given: the % may be the effect or the level left", "settings": "route intragastric", "in_short": "as §3"}, "[9]": {"system": "Rattus norvegicus", "test": "Antithrombotic activity in Sprague-Dawley rat arteriovenous shunt model assessed as reduction of thrombus dry weight at 30 mg/kg, po qd for 5 consecutive days", "type": "functional", "design": "scale not given: the % may be the effect or the level left", "in_short": "as §2"}, "[10]": {"system": "Rattus norvegicus", "test": "Antioxidant activity in Sprague-Dawley rat middle cerebral artery occlusion model assessed as decrease in malondialdehyde level in brain at 90 mg/kg, ig for 7 consecutive days", "type": "functional", "design": "scale not given: the % may be the effect or the level left", "settings": "route intragastric", "in_short": "as §4"}, "[11]": {"system": "Plasma", "test": "Anticoagulant activity in rabbit plasma assessed as length of activated partial thromboplastin time", "type": "functional, cell-free", "settings": "Oryctolagus cuniculus"}, "[12]": {"system": "Rattus norvegicus", "test": "Anticerebral ischemic activity in Sprague-Dawley rat middle cerebral artery occlusion model assessed as reduction of water content in brain at 30 mg/kg, ig for 7 consecutive days", "type": "functional, organism-based", "design": "dose 30 mg/kg", "in_short": "(§5)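 Rats given oral saline-vehicle pretreatment for 7 days underwent 2 h suture MCAO plus reperfusion. At 24 h the animals were decapitated and brains weighed wet, then dried at 105 °C for 24 h. Water % = (wet − dry)/wet × 100; n = 6/group.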"}, "[13]": {"system": "Rattus norvegicus", "test": "Anticerebral ischemic activity in Sprague-Dawley rat middle cerebral artery occlusion model assessed as reduction in neurological deficit score at 30 mg/kg, ig for 7 consecutive days by Longa's method", "type": "functional", "design": "scale not given: the % may be the effect or the level left", "settings": "route intragastric", "in_short": "(§6)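 SD rats were dosed orally in normal saline for 7 days before ischemia (n = 12/group). They were anesthetized ip with 350 mg/kg chloral hydrate and given MCAO with a silicone-tipped 4-0 nylon suture for 2 h, then reperfusion. Occlusion was confirmed as >80% CBF drop by laser Doppler, with core temperature held at 37 °C. Deficits were scored blinded by modified Longa's method 24 h after reperfusion.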"}, "[14]": {"system": "Rattus norvegicus", "test": "Anticerebral ischemic activity in Sprague-Dawley rat middle cerebral artery occlusion model assessed as reduction in neurological deficit score at 90 mg/kg, ig for 7 consecutive days by Longa's method", "type": "functional", "design": "scale not given: the % may be the effect or the level left", "settings": "route intragastric", "in_short": "as §6"}, "[15]": {"system": "Rattus norvegicus", "test": "Antithrombotic activity in Sprague-Dawley rat arteriovenous shunt model assessed as reduction of thrombus wet weight at 90 mg/kg, po qd for 5 consecutive days", "type": "functional", "design": "scale not given: the % may be the effect or the level left", "in_short": "as §2"}, "[16]": {"system": "Platelet", "test": "Ratio of edaravone to compound for adenosine diphosphate-induced platelet aggregation in rabbit platelet rich plasma at 0.1 mM", "type": "functional, Oryctolagus cuniculus"}, "[17]": {"system": "Platelet", "test": "Ratio of aspirin to compound for adenosine diphosphate-induced platelet aggregation in rabbit platelet rich plasma at 0.1 mM", "type": "functional, Oryctolagus cuniculus"}, "[18]": {"system": "Platelet", "test": "Ratio of 3-nbutylphthalide to compound for adenosine diphosphate-induced platelet aggregation in rabbit platelet rich plasma at 0.1 mM", "type": "functional, Oryctolagus cuniculus"}, "[19]": {"system": "Rattus norvegicus", "test": "Antioxidant activity in Sprague-Dawley rat middle cerebral artery occlusion model assessed as increase in superoxide dismutase activity at 30 mg/kg, ig for 7 consecutive days", "type": "functional", "settings": "route intragastric", "in_short": "as §4"}, "[20]": {"system": "Rattus norvegicus", "test": "Antioxidant activity in Sprague-Dawley rat middle cerebral artery occlusion model assessed as decrease in malondialdehyde level in brain at 30 mg/kg, ig for 7 consecutive days", "type": "functional", "design": "scale not given: the % may be the effect or the level left", "settings": "route intragastric", "in_short": "as §4"}, "[21]": {"system": "Rattus norvegicus", "test": "Antithrombotic activity in Sprague-Dawley rat arteriovenous shunt model assessed as reduction of thrombus dry weight at 90 mg/kg, po qd for 5 consecutive days", "type": "functional", "design": "scale not given: the % may be the effect or the level left", "in_short": "as §2"}, "[22]": {"system": "Platelet", "test": "Ratio of 3-nbutylphthalide to compound for arachidonic acid-induced platelet aggregation in rabbit platelet rich plasma at 0.1 mM", "type": "functional, Oryctolagus cuniculus"}, "[23]": {"system": "Platelet", "test": "Inhibition of adenosine diphosphate-induced platelet aggregation in rabbit platelet rich plasma at 0.1 mM by Born's turbidimetric method", "type": "functional", "settings": "Oryctolagus cuniculus", "in_short": "as §1"}, "[24]": {"system": "Rattus norvegicus", "test": "Anticerebral ischemic activity in Sprague-Dawley rat middle cerebral artery occlusion model assessed as reduction of water content in brain at 90 mg/kg, ig for 7 consecutive days", "type": "functional, organism-based", "design": "dose 90 mg/kg", "in_short": "as §5"}, "[25]": {"system": "PC-12", "test": "Antioxidant activity in rat PC12 cells assessed as inhibition of hydrogen peroxide induced cytotoxicity at 10 uM treated for 2 hrs prior to H2O2 challenge measured after 1 hr by MTT assay (reference value: 52.45%)", "type": "functional", "design": "scale not given: the % may be the effect or the level left"}, "[26]": {"system": "Rattus norvegicus", "test": "Anticerebral ischemic activity in Sprague-Dawley rat middle cerebral artery occlusion model assessed as reduction in loss of hippocampal neurons at 90 mg/kg, ig for 7 consecutive days by hematoxylin-eosin staining", "type": "functional, organism-based", "design": "dose 90 mg/kg", "in_short": "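Rats dosed ig in saline for 7 days before 2 h MCAO/reperfusion. Brain tissue sections from the ischemic side were stained with hematoxylin–eosin and examined at ×200 for hippocampal neuron loss; n = 6/group.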"}, "[27]": {"system": "Platelet", "test": "Inhibition of arachidonic acid-induced platelet aggregation in rabbit platelet rich plasma at 0.1 mM by Born's turbidimetric method", "type": "functional", "settings": "Oryctolagus cuniculus", "in_short": "as §1"}},
  "note": "pIC50: −log10 of the molar value. Calls of active or inactive are those of the source. No cut-off for these calls is given here.",
  "data": [
    {"smiles": "CCCCCCCC1SC(=O)c2ccccc21", "note": "(racemic)", "values": [
      {"measurement": "pIC50", "setting": "[1]", "result": "< 3.00"},
      {"measurement": "pIC50", "setting": "[2]", "result": 3.14}
    ]},
    {"smiles": "CC(C)CCC1SC(=O)c2ccccc21", "note": "(racemic)", "values": [
      {"measurement": "pIC50", "setting": "[1]", "result": "< 3.00"},
      {"measurement": "pIC50", "setting": "[2]", "result": "< 3.00"}
    ]},
    {"smiles": "CCCCCC1SC(=O)c2ccccc21", "note": "(racemic)", "values": [
      {"measurement": "Activity", "setting": "[3]", "result": 27.35, "unit": "%"},
      {"measurement": "Activity", "setting": "[4]", "result": 59.62, "unit": "%"},
      {"measurement": "Activity", "setting": "[5]", "result": 86.08, "unit": "%"},
      {"measurement": "Activity", "setting": "[6]", "result": 82.67, "unit": "%"},
      {"measurement": "Activity", "setting": "[7]", "result": 39.77, "unit": "%"},
      {"measurement": "Activity", "setting": "[8]", "result": 35.5, "unit": "%"},
      {"measurement": "Activity", "setting": "[9]", "result": 32.85, "unit": "%"},
      {"measurement": "Activity", "setting": "[10]", "result": 40.9, "unit": "%"},
      {"measurement": "pIC50", "setting": "[1]", "result": 3.68},
      {"measurement": "Activity", "setting": "[11]", "result": "inactive"},
      {"measurement": "Activity", "setting": "[12]", "result": "inactive"},
      {"measurement": "Activity", "setting": "[13]", "result": 25.09, "unit": "%"},
      {"measurement": "Activity", "setting": "[14]", "result": 37.45, "unit": "%"},
      {"measurement": "Activity", "setting": "[15]", "result": 39.7, "unit": "%"},
      {"measurement": "Ratio", "setting": "[16]", "result": 1.36},
      {"measurement": "Ratio", "setting": "[17]", "result": 1.45},
      {"measurement": "Ratio", "setting": "[18]", "result": 1.65},
      {"measurement": "pIC50", "setting": "[2]", "result": 3.38},
      {"measurement": "Activity", "setting": "[19]", "result": 25.87, "unit": "%"},
      {"measurement": "Activity", "setting": "[20]", "result": 23.66, "unit": "%"},
      {"measurement": "Activity", "setting": "[21]", "result": 43.33, "unit": "%"},
      {"measurement": "Ratio", "setting": "[22]", "result": 2.02},
      {"measurement": "inhibition at 100 µM", "setting": "[23]", "result": 15.6, "unit": "%"},
      {"measurement": "Activity", "setting": "[24]", "result": "Active"},
      {"measurement": "Activity", "setting": "[25]", "result": 77.23, "unit": "%"},
      {"measurement": "Activity", "setting": "[26]", "result": "Active"},
      {"measurement": "inhibition at 100 µM", "setting": "[27]", "result": 35.2, "unit": "%"}
    ]},
    {"smiles": "CCC1SC(=O)c2ccccc21", "note": "(racemic)", "values": [
      {"measurement": "pIC50", "setting": "[1]", "result": "< 3.00"},
      {"measurement": "pIC50", "setting": "[2]", "result": "< 3.00"}
    ]},
    {"smiles": "CCCC1SC(=O)c2ccccc21", "note": "(racemic)", "values": [
      {"measurement": "pIC50", "setting": "[1]", "result": 3.40},
      {"measurement": "pIC50", "setting": "[2]", "result": "< 3.00"}
    ]},
    {"smiles": "CCCCC1SC(=O)c2ccccc21", "note": "(racemic)", "values": [
      {"measurement": "pIC50", "setting": "[1]", "result": 3.46},
      {"measurement": "pIC50", "setting": "[2]", "result": "< 3.00"}
    ]}
  ]
}
